Legend:
[1] = target: BRAF (Homo sapiens, UniProt P15056); test: ATP-biotin probe labeling competition assay on isolated BRAF; format: binding; details: MEK, KSR1:MEK and KSR2:MEK labeled with 2.5 μM probe (Fig. 4E)
[2] = target: MEK1-NL (Homo sapiens, UniProt Q02750); test: NanoBRET tracer build-up; format: binding
Outline: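 HEK293T cells at ~70% confluence were plated at 200,000 cells/mL and transfected with MEK1-NL alone, MEK1-NL plus mKSR1, or mKSR1-NL, then incubated at least 20 h at 37 °C. The Tram-bo tracer was titrated in each scenario to record BRET, giving an apparent EC50 and maximal BRET signal for each. These set the working tracer concentration above EC50.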

[3] = tested on: mKSR1-NL W781D; details: mKSR1 W781D interface mutant (Fig. 6F); ref Khan et al., 2020; cited from earlier work
[4] = tested on: mKSR1:MEK1 complex; details: steady-state NanoBRET, 1 μM Tram-bo (Fig. 7A); ref Khan et al., 2020; cited from earlier work
[5] = tested on: KRAS mutant cell lines; details: ref Khan et al., 2020; cited from earlier work
[6] = target: the molecule itself; test: SEC

Chain of MEK1-NL (Q02750 whole entry): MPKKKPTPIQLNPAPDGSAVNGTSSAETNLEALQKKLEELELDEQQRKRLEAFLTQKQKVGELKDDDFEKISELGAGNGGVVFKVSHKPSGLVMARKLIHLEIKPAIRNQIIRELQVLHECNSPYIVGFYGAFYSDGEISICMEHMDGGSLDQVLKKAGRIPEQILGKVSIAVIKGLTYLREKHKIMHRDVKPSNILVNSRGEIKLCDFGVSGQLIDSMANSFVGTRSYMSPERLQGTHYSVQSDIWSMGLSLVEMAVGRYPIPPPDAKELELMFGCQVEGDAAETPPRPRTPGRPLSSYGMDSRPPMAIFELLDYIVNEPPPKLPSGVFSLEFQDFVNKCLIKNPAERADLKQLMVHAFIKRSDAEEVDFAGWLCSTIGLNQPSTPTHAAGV
Chain of BRAF (P15056 457-717 limits assumed): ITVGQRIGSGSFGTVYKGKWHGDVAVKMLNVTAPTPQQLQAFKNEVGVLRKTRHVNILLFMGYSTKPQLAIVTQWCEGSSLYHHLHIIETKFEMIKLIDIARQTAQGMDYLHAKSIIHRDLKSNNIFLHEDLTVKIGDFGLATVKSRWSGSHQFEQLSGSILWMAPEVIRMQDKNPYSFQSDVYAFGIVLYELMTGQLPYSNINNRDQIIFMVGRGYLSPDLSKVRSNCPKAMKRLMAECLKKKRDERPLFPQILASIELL

CC(C)(C)c1nc(-c2cccc(NS(=O)(=O)c3c(F)cccc3F)c2F)c(-c2ccnc(N)n2)s1 [dabrafenib]
inhibitor specificity in ATP-biotin competition assay [1]: BRAF-specific inhibition

Cc1c(=O)n(C)c(Nc2ccc(I)cc2F)c2c(=O)n(C3CC3)c(=O)n(-c3cccc(NC(=O)CCOCCOCCNC(=O)CCc4ccc5n4[B-](F)(F)[N+]4=C(c6ccc[nH]6)C=CC4=C5)c3)c12 [Tram-bo]
fold difference of Tram-bo EC50, MEK1-NL vs the two MEK1–mKSR1 complex scenarios ([2]; MEK1-NL vs mKSR1-NL and MEK1-NL coexpressed with mKSR1 (Fig. 6C)): ~ 20 times | apparent EC50 of Tram-bo ([2]; NanoBRET build-up curves (Fig. 6C)): in the nanomolar range

CC(=O)Nc1cccc(-n2c(=O)n(C3CC3)c(=O)c3c(Nc4ccc(I)cc4F)n(C)c(=O)c(C)c32)c1 [trametinib]
dose-response in KSR-NL assay with W781D mutant [3]: loss of a Trametinib dose-response

O=C(c1ccc(F)c(F)c1Nc1ccc(I)cc1F)N1CC(O)([C@@H]2CCCCN2)C1 [cobimetinib]
apparent IC50 on free MEK1 compared with the mKSR1:MEK1 complex [4]: more potent binding to the complex

CNS(=O)(=O)Nc1cccc(-n2c(=O)n(C3CC3)c(=O)c3c(Nc4ccc(I)cc4F)n(C)c(=O)c(C)c32)c1 [trametiglue]
potency of growth inhibition relative to trametinib and other MEKi including CH5126766 [5]: markedly enhanced

B1: KSR1 pseudokinase domain [residues 591–899] (domain or fragment, human, UniProt Q8IVT5 591-899, looked up)
chain: PISRKASQTSVYLQEWDIPFEQVELGEPIGQGRWGRVHRGRWHGEVAIRLLEMDGHNQDHLKLFKKEVMNYRQTRHENVVLFMGACMNPPHLAIITSFCKGRTLHSFVRDPKTSLDINKTRQIAQEIIKGMGYLHAKGIVHKDLKSKNVFYDNGKVVITDFGLFGISGVVREGRRENQLKLSHDWLCYLAPEIVREMTPGKDEDQLPFSKAADVYAFGTVWYELQARDWPLKNQAAEASIWQIGSGEGMKRVLTSVSLGKEVSEILSACWAFDLQERPSFSLLMDMLEKLPKLNRRLSHPGHFWKSADI
binding result [6]: binds

Source: article PMC9150438 (Methods in enzymology, 2022)
